Test [1] concerns SNU-398. As to the kind of experiment: Growth inhibition of human SNU398 cells after 48 hrs by CellTiter-Glo assay. Type of test: functional. The settings on record: SNU-398, 48 h. A digest of the protocol:
(§1)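 T47D, HCT116 and SNU398 cells from ATCC, run in 96-well format. Cells were exposed continuously to test compound for 48 h, then given CellTiter-Glo reagent, mixed by agitation, held 10–15 min at room temperature and read by luminescence. GI50 is the concentration giving 50% inhibition relative to untreated control cells. Values are means ± SEM of three experiments.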
On the technique in general: Cellular ATP, detected with luciferase, serves as a proxy for viable cell number.

Test [2] relates to SNU-398. As to the kind of experiment: Induction of apoptosis in human SNU398 cells assessed as caspase 3 activation after 24 hrs. Type of test: functional, cell-based. The settings on record: SNU-398, 24 h. A digest of the protocol:
(§2)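 Cell-based caspase-3 activation HTS assay. After compound exposure, the fluorogenic caspase-3 substrate N-(Ac-DEVD)-N-ethoxycarbonyl-R110 in caspase buffer was added and incubated 2 h at 37 °C. Fluorescence was read as RFU. Activation is the ratio of net RFU for treated samples to that of control samples. Values are means ± SEM of three or more experiments.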

For test [3], the system named is HCT-116. As to the kind of experiment: Induction of apoptosis in human HCT116 cells assessed as caspase 3 activation after 24 hrs. Type of test: functional, cell-based. Conditions: HCT-116, 24 h. A digest of the protocol: as §2
Test [4] relates to HCT-116. As to the kind of experiment: Growth inhibition of human HCT116 cells after 48 hrs by CellTiter-Glo assay. The settings on record: HCT-116, 48 h. The test is classed as functional. A digest of the protocol:
as §1

Test [5] relates to T47D. Briefly: Induction of apoptosis in human T47D cells assessed as caspase 3 activation after 24 hrs. The test is classed as functional, cell-based. The gist of the method:
as §2

In test [6] the test system is T47D. Briefly: Growth inhibition of human T47D cells after 48 hrs by CellTiter-Glo assay. Type of test: functional. The gist of the method: as §1

Molecules are shown by their SMILES.

In the case of `C=CC[C@]12OCC3C[C@@]4(Oc5ccccc5C(=O)C4=C[C@@H]31)C2=O`, the GI50 (usually the concentration at which growth is held to half of that of the control) was determined as 1500 nM with SNU-398 [1], 1500 nM with HCT-116 [4] and 1400 nM with T47D [6]. The EC50 (in general, the concentration giving half of the maximal effect) was 5100 nM in the test with SNU-398 [2], over 20000 nM with HCT-116 [3] and 5900 nM in the test on T47D [5].
In the case of `CC(C)=CC[C@]12OC(C)(C)C3C[C@@]4(OC(c5ccccc5)=CC(=O)C4=C[C@@H]31)C2=O`, the GI50 in the test on SNU-398 [1] was 1200 nM; with HCT-116 [4] it was 900 nM; in the test with T47D [6] it was 1000 nM. In addition, the figures for the EC50 in the test on SNU-398 [2], in the test with HCT-116 [3] and in the test with T47D [5] were 2500 nM, 3600 nM and 4800 nM, respectively.
Take `CC(C)=CC[C@]12OC(C)(C)C3C[C@@]4(Oc5ccccc5C(=O)C4=C[C@@H]31)C2=O`: the GI50 with SNU-398 [1] was 300 nM; in the test on HCT-116 [4], 200 nM; in the test with T47D [6], 300 nM. Further, the concentration giving a half-maximal response (EC50) is 1500 nM in the test with SNU-398 [2], 1900 nM in the test on HCT-116 [3] and 2700 nM in the test with T47D [5].
On to `CC(C)=CC[C@@]12OC(C)(C)C3C[C@H](C=C4C(=O)c5ccccc5O[C@]431)C2=O`, for which the concentration for 50% growth inhibition (GI50) in the test on SNU-398 [1], with HCT-116 [4] and with T47D [6] was 200 nM throughout. For the same compound, the values for the EC50 with SNU-398 [2], in the test with HCT-116 [3] and in the test with T47D [5] were 900 nM, 2300 nM and 3000 nM, respectively.
As for `C=CC[C@@]12OCC3C[C@H](CC4C(=O)c5ccccc5O[C@@]341)C2=O` (stereo partly drawn), the GI50 with SNU-398 [1], in the test with HCT-116 [4] and in the test with T47D [6] was over 20000 nM in each case. Moreover, the EC50 in the test with SNU-398 [2], in the test on HCT-116 [3] and with T47D [5] was over 20000 nM each time.
For the compound `C=CC[C@@]12CC3CO[C@](CC=C)(C1=O)[C@@]3(CC=C)C=C2C(=O)c1ccccc1`, the EC50 in the test with SNU-398 [2], in the test with HCT-116 [3] and with T47D [5] was over 20000 nM each time.
Consider `C=CC[C@@]12OCC3C[C@H](C=C4C(=O)c5ccccc5O[C@]431)C2=O`, for which the results for the GI50 with SNU-398 [1], in the test with HCT-116 [4] and in the test with T47D [6] were 1900 nM, 1600 nM and 1600 nM, respectively. For the same compound, the EC50 was 5700 nM in the test with SNU-398 [2], 7100 nM in the test on HCT-116 [3] and over 20000 nM in the test on T47D [5].
Turning to `CC(C)=CCC[C@]1(C)C=Cc2c(O)c3c(c(CC=C(C)C)c2O1)O[C@]12C(C[C@H]4CC1C(C)(C)O[C@@]2(C/C=C(\C)C(=O)O)C4=O)C3=O` (stereo partly drawn), the GI50 with SNU-398 [1], in the test with HCT-116 [4] and in the test on T47D [6] was over 20000 nM throughout. Also, the EC50 in the test on SNU-398 [2], with HCT-116 [3] and with T47D [5] was over 20000 nM throughout.
Regarding `C=CC[C@@]12C=C(C(=O)c3ccccc3)[C@]3(CC=C)C(CO[C@@]3(CC=C)C1=O)C2`, the GI50 in the test on SNU-398 [1], in the test with HCT-116 [4] and in the test with T47D [6] was over 20000 nM in each case. For the same compound, the EC50 in the test with SNU-398 [2], with HCT-116 [3] and in the test on T47D [5] was over 20000 nM throughout.
For the compound `CC(C)=CC[C@@]12OC(C)(C)C3C[C@H](C=C4C(=O)C=C(c5ccccc5)O[C@]431)C2=O`, the figures for the GI50 in the test with SNU-398 [1], in the test with HCT-116 [4] and in the test with T47D [6] were 1200 nM, 1100 nM and 1400 nM, respectively. Further, the results for the EC50 in the test with SNU-398 [2], in the test with HCT-116 [3] and in the test on T47D [5] were 2600 nM, 5400 nM and 5100 nM, respectively.
Regarding `CC(C)=CCC[C@]1(C)C=Cc2c(O)c3c(c(CC=C(C)C)c2O1)O[C@]12C(=C[C@@H]4C[C@H]1C(C)(C)O[C@@]2(C/C=C(/C)C(=O)O)C4=O)C3=O` [GAMBOGIC ACID], the GI50 in the test on SNU-398 [1] came to 200 nM; in the test on HCT-116 [4], 100 nM; in the test on T47D [6] it was 200 nM. Also, the EC50 with SNU-398 [2], with HCT-116 [3] and in the test on T47D [5] was 700 nM in each case.

These data come from ChEMBL document CHEMBL1144751, “Synthesis of caged 2,3,3a,7a-tetrahydro-3,6-methanobenzofuran-7(6H)-ones: Evaluating the minimum structure for apoptosis induction by gambogic acid” (Bioorg Med Chem, 2008).
